{"source": "ChEMBL document CHEMBL4270511", "about": "“Rational design and screening of peptide-based inhibitors of heat shock factor 1 (HSF1)” (Bioorg Med Chem, 2018)", "key": {"[1]": {"target": "T1, Heat shock factor protein 1 (Homo sapiens) (UniProt Q00613)", "T1 sequence (whole entry)": "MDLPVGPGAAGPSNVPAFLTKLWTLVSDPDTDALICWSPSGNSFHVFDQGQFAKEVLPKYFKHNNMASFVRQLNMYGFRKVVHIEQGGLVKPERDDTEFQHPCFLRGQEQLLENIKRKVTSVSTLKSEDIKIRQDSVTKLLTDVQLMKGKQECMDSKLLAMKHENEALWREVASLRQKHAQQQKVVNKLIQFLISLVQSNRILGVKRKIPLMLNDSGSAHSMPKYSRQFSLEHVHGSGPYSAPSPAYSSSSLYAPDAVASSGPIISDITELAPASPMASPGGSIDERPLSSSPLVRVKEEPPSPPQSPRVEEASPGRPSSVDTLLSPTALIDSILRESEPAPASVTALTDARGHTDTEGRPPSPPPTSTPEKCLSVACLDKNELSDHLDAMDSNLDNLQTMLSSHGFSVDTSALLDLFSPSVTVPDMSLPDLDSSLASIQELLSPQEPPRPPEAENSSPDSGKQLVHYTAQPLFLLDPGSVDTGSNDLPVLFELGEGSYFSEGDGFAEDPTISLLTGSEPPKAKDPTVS", "assay": "Inhibition of recombinant human HSF1 expressed in Escherichia coli BL21 (DE3) assessed as reduction in HSF1 trimer-5-fluorescein labeled HSE interaction at 400 uM preincubated for 1 hr followed by DNA tracer addition and measured after 15 mins by competitive fluorescence polarization assay", "how_it_was_run": "(§1)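 His-HSF1 trimer, expressed in BL21 E. coli and isolated by SEC, was shaken with peptide in DMSO for 1 h at room temperature. 5-fluorescein HSE tracer was then added to give final 250 nM trimer, 15 nM tracer and 5% DMSO, followed by 15 min shaking. FP read at 485/530 nm. Single-point final peptide level 400 μM, scored as % inhibition relative to DMSO and tracer-only signals. Dose-response used serial dilutions from 800 μM, with nonlinear-regression IC₅₀ fitting. Duplicates.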"}, "[2]": {"target": "T1, Heat shock factor protein 1 (Homo sapiens)", "assay": "Disruption of full length human HSF1 trimer structure at 20 uM after 30 mins by SDS-PAGE analysis"}, "[3]": {"target": "T2, Heat shock factor protein 1 (Homo sapiens, UniProt Q00613)", "T2 sequence (Q00613 whole entry)": "T1 sequence (whole entry)", "assay": "(§2) Inhibition of recombinant human HSF1 expressed in Escherichia coli BL21 (DE3) assessed as reduction in HSF1 trimer-5-fluorescein labeled HSE interaction preincubated of protein with DNA tracer up to 24 hrs followed by compound addition and measured after 15 mins by fluorescence polarization assay", "details": "in the assay text read “measured after 1 hr” for “measured after 15 mins”", "how_it_was_run": "(§3)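 Peptide added to a pre-formed complex of HSF1 trimer (250 nM) and 5-fluorescein HSE tracer (15 nM), then co-incubated a further 1 h before FP reading at 485/530 nm. Buffer was 25 mM HEPES, 75 mM NaCl, pH 7.5, 10 mM MgCl₂, 0.01% Triton-X. IC₅₀ from nonlinear regression; duplicate experiments.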"}, "[4]": {"target": "T1, Heat shock factor protein 1 (Homo sapiens)", "assay": "as §2", "details": "in the assay text read “measured after 1 hr” for “measured after 15 mins”", "how_it_was_run": "as §3"}, "[5]": {"target": "T1, Heat shock factor protein 1 (Homo sapiens)", "assay": "Disruption of full length human HSF1 trimer structure at 20 uM after 30 mins by size-exclusion chromatographic method", "how_it_was_run": "(§4)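 SEC-purified full-length human HSF1 trimer (2 μM) incubated with 20 μM peptide (10-fold molar excess) or DMSO (2% v/v) at 4 °C for 30 min. Samples then run on Sephacryl S-400 SEC, and collected fractions analysed by immunoblot to follow oligomeric state.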"}, "[6]": {"target": "T1, Heat shock factor protein 1 (Homo sapiens)", "assay": "Disruption of full length human HSF1 trimer structure at 20 uM after 30 mins by Western blot analysis", "how_it_was_run": "as §4"}, "[7]": {"target": "T2, Heat shock factor protein 1", "assay": "(§5) Inhibition of recombinant human HSF1 expressed in Escherichia coli BL21 (DE3) assessed as reduction in HSF1 trimer-5-fluorescein labeled HSE interaction preincubated for 1 hr followed by DNA tracer addition and measured after 15 mins by competitive fluorescence polarization assay", "how_it_was_run": "as §1"}, "[8]": {"target": "T1, Heat shock factor protein 1 (Homo sapiens)", "assay": "as §5", "how_it_was_run": "as §1"}, "DNA": {"test_system": "DNA", "assay": "Binding affinity to 5-fluorescein labeled HSE DNA (unknown origin) after 15 mins to 24 hrs by fluorescence polarization method", "type": "nucleic-acid assay", "how_it_was_run": "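Tracer-binding control: peptides serially diluted from 400 μM, incubated with 15 nM 5-fluorescein HSE tracer alone (no protein) for 15 min, 1 h, 3 h and 24 h. Read by FP at excitation 485 nm and emission 530 nm, with 15-min mP values plotted. Buffer was 25 mM HEPES, 75 mM NaCl, pH 7.5, 10 mM MgCl₂, 0.01% Triton-X. Triplicates.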"}}, "note": "Activity calls are given as the source filed them. The calls are words filed in the database; no cut-off is given here."}
{"substance": "Ac-DAMDSNL-NH2", "values": [{"measurement": "inhibition", "setting": "[1]", "value": 21, "unit": "%"}]}
{"substance": "Ac-DKNELSDHL-NH2", "values": [{"measurement": "inhibition", "setting": "[1]", "value": 0.4, "unit": "%"}]}
{"substance": "Ac-DKNELSDHLDAMDSNL-NH2", "values": [{"measurement": "Activity", "setting": "[2]", "value": "inactive"}, {"measurement": "IC50", "setting": "[3]", "value": 14, "unit": "µM"}, {"measurement": "inhibition", "setting": "[4]", "value": "Dose-dependent effect"}, {"measurement": "Activity", "setting": "[5]", "value": "inactive"}, {"measurement": "inhibition", "setting": "[1]", "value": 91, "unit": "%"}, {"measurement": "Activity", "setting": "[6]", "value": "inactive"}, {"measurement": "IC50", "setting": "[7]", "value": 13, "unit": "µM"}, {"measurement": "inhibition", "setting": "[8]", "value": "Dose-dependent effect"}]}
{"substance": "Ac-DVQLMKGKQECMDSKLLAMKHENEALWREV-NH2", "values": [{"measurement": "inhibition", "setting": "[1]", "value": 8.1, "unit": "%"}]}
{"substance": "Ac-HLDAMDSNLDNLQTMLSSHGFSVDTSALLD-NH2", "values": [{"measurement": "inhibition", "setting": "[1]", "value": 64, "unit": "%"}, {"measurement": "IC50", "setting": "[7]", "value": 150, "unit": "µM"}, {"measurement": "inhibition", "setting": "[8]", "value": "Dose-dependent effect"}]}
{"substance": "Ac-IKIRQDSVTKLLTDVQLMKGKQECMDSK-NH2", "values": [{"measurement": "inhibition", "setting": "[1]", "value": "> 100", "unit": "%"}]}
{"substance": "Ac-LAMKHENEAL-NH2", "values": [{"measurement": "inhibition", "setting": "[1]", "value": 8.2, "unit": "%"}]}
{"substance": "Ac-LAMKHENEALWREVASLRQKHAQQQKVVNKL-NH2", "values": [{"measurement": "Activity", "setting": "DNA", "value": "Active"}]}
{"substance": "Ac-RQKHAQQQKVVNKL-NH2", "values": [{"measurement": "inhibition", "setting": "[1]", "value": 22, "unit": "%"}]}
{"substance": "Ac-WREVASL-NH2", "values": [{"measurement": "inhibition", "setting": "[1]", "value": 27, "unit": "%"}]}
